The values below come from ChEMBL document CHEMBL1122794, “[(Arylcarbonyl)oxy]propanolamines. 1. Novel beta-blockers with ultrashort duration of action” (J Med Chem, 1984).

The species entered for data set [1] is Canis familiaris. The data set can be described thus: Time taken for 80% recovery at a dose of 3.3 microg (3-h infusion period). The conditions noted are these: Canis lupus familiaris. It is filed as functional, organism-based.
Data set [2] can be described thus: t1/2 in canine liver. It is filed as ADME, Canis lupus familiaris. The conditions noted are these: dog.
Data set [3] is filed under the species Canis familiaris. As to the kind of experiment: Percent inhibition of isoproterenol induced tachycardia at a dose of 3.3 microg (3-h infusion period). It is filed as functional, Canis lupus familiaris.
Data set [4] is described as follows: T1/2 in canine blood. It is filed as ADME, […], Canis lupus familiaris. Conditions: dog. An outline of the steps: (§1)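 1 mL of solution containing 50 µg of compound was added to 1 mL of dog or human whole blood, or to 1 mL of 33% (w/v) canine liver homogenate. They were assayed by HPLC on a phenyl column with 60% acetonitrile/40% 0.05 M sodium phosphate (pH 6.6) and UV detection. Half-life was read graphically from concentration versus time.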

Data set [5] is described as follows: Time in which 1/2 of the initial amount disappeared in human blood. It is filed as ADME, organism-based. An outline of the steps: as §1
The species entered for data set [6] is Canis familiaris. As to the kind of experiment: Time taken for 80% recovery at a dose of 106 microg (3-h infusion period). It is filed as functional, organism-based. Conditions: Canis lupus familiaris.
Data set [7] can be described thus: Time in which 1/2 of the initial amount disappeared in canine liver(106). Conditions: dog. It is filed as ADME, […], Canis lupus familiaris. In a few lines: as §1
Data set [8] deals with T1, Adrenergic receptor beta (Homo sapiens, UniProt P08588+P07550+P13945). The data set can be described thus: In vitro blocking of beta adrenergic receptor in guinea pig trachea. It is filed as tissue-based, Cavia porcellus. Conditions: target entry is the homologue from another species.
Data set [9] is described as follows: Stability at pH 7.4 and 37 degree Celsius (after 18 h). It is filed as physicochemical. The conditions noted are these: buffer. In a few lines: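 Chemical stability was tested in pH 7.4 buffer at 37 °C. The percentage of parent compound remaining after 18 h of incubation was recorded.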
The species named for data set [10] is Canis familiaris. As to the kind of experiment: Time taken for 80% recovery at a dose of 172 microg (3-h infusion period). It is filed as functional, organism-based. Conditions: Canis lupus familiaris.
Data set [11] has as its target T1, Adrenergic receptor beta. As to the kind of experiment: In Vitro inhibition of the beta adrenergic receptor in guinea pig atria. It is filed as tissue-based, Cavia porcellus. Conditions: target entry is the homologue from another species.
Data set [12] is described as follows: (§2) Selectivity determined by expression 10[pA2(atria) - pA2 (trachea)] in guinea pig. It is filed as functional, Cavia porcellus. An outline of the steps:
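Selectivity index calculated as 10^[pA2(atria) − pA2(trachea)] from pA2 values measured in isolated guinea pig atria and trachea. A minus sign denotes β2 selectivity.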

The nature of data set [13]: Time in which 1/2 of the initial amount disappeared in canine liver (44). The conditions noted are these: dog. It is filed as ADME, […], Canis lupus familiaris. In a few lines: as §1
The species named for data set [14] is Canis familiaris. The data set can be described thus: Percent inhibition of isoproterenol induced tachycardia at a dose of 4 microg (3-h infusion period). It is filed as functional, Canis lupus familiaris.
Data set [15] is described as follows: as §2. It is filed as functional, Cavia porcellus. The source holds these as a separate data set.
The species named for data set [16] is Canis familiaris. As to the kind of experiment: Time taken for 80% recovery at a dose of 4 microg (3-h infusion period). It is filed as functional, organism-based. Conditions: Canis lupus familiaris.
Data set [17] is filed under the species Canis familiaris. As to the kind of experiment: Time taken for 80% recovery at a dose of 20 microg (3-h infusion period). It is filed as functional, organism-based. The conditions noted are these: Canis lupus familiaris.
The species entered for data set [18] is Canis familiaris. The data set can be described thus: Percent inhibition of isoproterenol induced tachycardia at a dose of 20 microg (3-h infusion period). It is filed as functional, Canis lupus familiaris.
Data set [19] is filed under the species Canis familiaris. The data set can be described thus: Time taken for 80% recovery at a dose of 50 microg (3-h infusion period). It is filed as functional, organism-based. The conditions noted are these: Canis lupus familiaris.
The species named for data set [20] is Canis familiaris. The data set can be described thus: Time taken for 80% recovery at a dose of 226 microg (3-h infusion period). The conditions noted are these: Canis lupus familiaris. It is filed as functional, organism-based.
The species entered for data set [21] is Canis familiaris. As to the kind of experiment: Time taken for 80% recovery at a dose of 121 microg (3-h infusion period) / 88 kg min (40-min infusion model). It is filed as functional, organism-based. The conditions noted are these: Canis lupus familiaris.
For data set [22], the species on record is Canis familiaris. The data set can be described thus: Percent inhibition of isoproterenol induced tachycardia at a dose of 1.3 microg (3-h infusion period). It is filed as functional, Canis lupus familiaris.
The species entered for data set [23] is Canis familiaris. The data set can be described thus: Time taken for 80% recovery at a dose of 59 microg (3-h infusion period). It is filed as functional, organism-based. The conditions noted are these: Canis lupus familiaris. In a few lines: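 After the infusion ended, the time to 80% recovery of the blockade was recorded as duration of action. The listed dose is the average amount infused per minute over the 3-h period, in µg/(kg min).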

For data set [24], the species on record is Canis familiaris. As to the kind of experiment: Time taken for 80% recovery at a dose of 1.1 microg (3-h infusion period). It is filed as functional, organism-based. The conditions noted are these: Canis lupus familiaris.
The species named for data set [25] is Canis familiaris. As to the kind of experiment: Percent inhibition of isoproterenol induced tachycardia at a dose of 1.1 microg (3-h infusion period). It is filed as functional, Canis lupus familiaris.
Data set [26] concerns the target T1, Adrenergic receptor beta. The data set can be described thus: In vitro beta adrenergic receptor blocking in guinea pig trachea. Conditions: target entry is the homologue from another species. It is filed as tissue-based, Cavia porcellus.
The species named for data set [27] is Canis familiaris. The data set can be described thus: Time taken for 80% recovery at a dose of 123 microg (3-h infusion period). The conditions noted are these: Canis lupus familiaris. It is filed as functional, organism-based.

For orientation: half-life means the time in which the quantity being followed falls by half. A word on the Inhibition: it is how much of the control response was suppressed. A low value points to little suppression. `CC(C)C(=O)NCC(C)(C)NCC(O)COC(=O)c1ccccc1F` (stereo unspecified) came in with a Recovery time in the data set listed under Canis familiaris [1] of 22 min. The values for the half-life in data set [2] and in [4] were 3.5 min and 20 min, respectively. The compound further came in with an Inhibition in the data set filed under Canis familiaris [3] of 62%.
For orientation: pA2 means the negative logarithm of the molar antagonist concentration that doubles the agonist concentration needed for the same response. For orientation: fraction remaining means what is left of the initial amount, in per cent. As for `CC(C)NCC(O)COC(=O)c1ccccc1F` (stereo unspecified), the results for the half-life in [5], in [7] and in [4] were 1.7 min, 4 min and 7 min, respectively. Besides, in the data set filed under Canis familiaris [6], the Recovery time came out at 25 min. For the same compound, at Adrenergic receptor beta [8], the pA2 turned out to be 7.1. This compound yielded an amount remaining at 18 h in data set [9] of 83%.
In the data set filed under Canis familiaris [10], `CCCOc1ccccc1C(=O)OCC(O)CNC(C)C` (stereo unspecified) displayed a Recovery time greater than 60 min. In addition, the pA2 at Adrenergic receptor beta [11] is on record as 6.6; at Adrenergic receptor beta [8] it was 7.1. Besides, the Selectivity in [12] is on record as -3.5.
Consider `CC(C)NCC(O)COC(=O)c1ccccc1Cl` (stereo unspecified), for which the half-life in [5] is 1.7 min; in data set [13], 12 min; in data set [4], 28 min. This compound returned a fraction remaining at 18 h in data set [9] of 92%.
Compound `CC(C)(C)NCC(O)COC(=O)c1ccc(O)cc1` (stereo unspecified) returned an Inhibition in the data set filed under Canis familiaris [14] of 71%. Further, the figures for the half-life in [5], in [2] and in data set [4] were 56 min, greater than 180 min and greater than 180 min, respectively. Also, the pA2 amounted to 7.4 on Adrenergic receptor beta [11] and 6.5 at Adrenergic receptor beta [8]. In data set [15], this compound showed a Selectivity of 9. For the same compound, the Recovery time in the data set filed under Canis familiaris [16] is greater than 60 min.
In turn, `CC(C)(C)NCC(O)COC(=O)c1ccccc1F` (stereo unspecified) returned a Recovery time in the data set filed under Canis familiaris [17] of 17 min. In the data set listed under Canis familiaris [18], this compound had an Inhibition of 60%. Further, the half-life in [5] turned out to be 1.6 min; in data set [2], 10 min; in data set [4], 30 min. The values for the pA2 at Adrenergic receptor beta [11] and at Adrenergic receptor beta [8] were 6.8 and 8, respectively. The same compound gave a Selectivity in [15] of -16. This compound had an amount remaining at 18 h in data set [9] of 98%.
With `Cc1ccccc1C(=O)OCC(O)CNC(C)C` (stereo unspecified), the half-life in data set [5] is greater than 180 min; in [2] it was 147 min; in [4] it was greater than 180 min. Further, the pA2 was determined as 6.5 at Adrenergic receptor beta [11] and 7.1 at Adrenergic receptor beta [8]. The same compound registered a Recovery time in the data set listed under Canis familiaris [19] greater than 60 min. For the same compound, the Selectivity in data set [15] was -4. The compound further registered a share remaining at 18 h in data set [9] of 100%.
On to `COc1ccc(CCNCC(O)COC(=O)c2ccccc2C)cc1OC` (stereo unspecified), for which the Recovery time in the data set listed under Canis familiaris [20] is greater than 60 min. The values for the pA2 at Adrenergic receptor beta [11] and at Adrenergic receptor beta [8] were 7 and 6.8, respectively. In addition, the Selectivity in [15] came to 2. The compound further displayed a share remaining at 18 h in data set [9] of 94%.
For `COc1ccc(CCNCC(O)COC(=O)c2ccccc2)cc1OC` (stereo unspecified), the pA2 at Adrenergic receptor beta [11] worked out at 7; on Adrenergic receptor beta [8] it was 6.3. Besides, the Recovery time in the data set filed under Canis familiaris [21] worked out at 29 min. Also, the Selectivity in data set [15] is recorded as 5.
In turn, `CC(C)NCC(O)COc1cccc2ccccc12` (stereo unspecified) [PROPRANOLOL] registered an Inhibition in the data set filed under Canis familiaris [22] of 68%. The same compound gave a half-life in data set [4] greater than 180 min.
`COc1ccc(CCNCC(O)COC(=O)c2ccc(F)cc2)cc1OC` (stereo unspecified) came in with a Recovery time in the data set filed under Canis familiaris [23] greater than 60 min. In addition, the pA2 on Adrenergic receptor beta [11] is 7; at Adrenergic receptor beta [8] it was 6.7. The Selectivity in data set [15] came out at 2.
In the data set listed under Canis familiaris [24], `CC(C)(CNC(=O)N1CCOCC1)NCC(O)COC(=O)c1ccccc1F` (stereo unspecified) showed a Recovery time greater than 60 min. For the same compound, the pA2 at Adrenergic receptor beta [11] turned out to be 8.5; on Adrenergic receptor beta [26], 8.2. This compound also came in with an Inhibition in the data set filed under Canis familiaris [25] of 81%. In addition, the Selectivity in data set [15] is 2.
For `CC(C)NCC(O)COC(=O)c1ccc2c(c1)OCO2` (stereo unspecified), the pA2 on Adrenergic receptor beta [11] amounted to 6.9. For the same compound, the half-life in [2] was 29 min. In the data set listed under Canis familiaris [27], this compound had a Recovery time of 50 min.
